Measured values reported in ChEMBL document CHEMBL1250552, “Quantitative structure-activity relationship studies of threo-methylphenidate analogs” (Bioorg Med Chem, 2010).

Target: Sodium-dependent dopamine transporter (Rattus norvegicus, UniProt P23977)
Test: Displacement of [3H]WIN 35428 from Sprague-Dawley rat striatal tissue after 2 hrs by liquid scintillation counting
Assay type: tissue-based, Striatum
Details: read-out: IC50
Summary of the method: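 Male Sprague–Dawley rats anesthetized with CO₂ gas. Crude synaptosomal P₂ fraction made from striatum and homogenized in 25 mM sodium phosphate, pH 7.7, at 0 °C. Rapid filtration through glass microfiber filters, then scintillation counting.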

Sodium-dependent dopamine transporter, sequence (P23977 whole entry): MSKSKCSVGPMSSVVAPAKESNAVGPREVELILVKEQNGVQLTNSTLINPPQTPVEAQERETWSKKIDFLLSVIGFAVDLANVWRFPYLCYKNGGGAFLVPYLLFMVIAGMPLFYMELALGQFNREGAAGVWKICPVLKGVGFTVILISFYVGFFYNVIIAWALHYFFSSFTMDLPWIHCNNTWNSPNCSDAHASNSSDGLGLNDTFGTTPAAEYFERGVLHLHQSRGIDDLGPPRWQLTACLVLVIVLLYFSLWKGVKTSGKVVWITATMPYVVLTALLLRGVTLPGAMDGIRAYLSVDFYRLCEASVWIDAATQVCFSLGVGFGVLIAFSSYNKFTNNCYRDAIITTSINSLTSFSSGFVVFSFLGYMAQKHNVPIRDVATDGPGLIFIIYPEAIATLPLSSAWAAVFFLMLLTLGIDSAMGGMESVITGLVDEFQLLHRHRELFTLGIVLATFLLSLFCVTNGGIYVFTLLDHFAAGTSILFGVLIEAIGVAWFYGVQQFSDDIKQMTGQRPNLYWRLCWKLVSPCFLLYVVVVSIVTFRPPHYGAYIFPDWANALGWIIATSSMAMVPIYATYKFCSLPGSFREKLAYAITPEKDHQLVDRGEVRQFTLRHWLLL

SMILES	IC50 [nM]
COC(=O)[C@H](c1ccc(Cl)cc1)[C@H]1CCCCN1	20.6
COC(=O)[C@H](c1ccc(C)cc1)[C@H]1CCCCN1	33
COC(=O)[C@H](c1ccc(Cl)c(Cl)c1)[C@H]1CCCCN1	5.3
COC(=O)[C@H](c1ccc2ccccc2c1)[C@H]1CCCCN1	11
COC(=O)[C@H](c1ccccc1Cl)[C@H]1CCCCN1	1950
COC(=O)[C@H](c1ccccc1Br)[C@@]1(C)CCCCN1	1870
COC(=O)[C@H](c1cccc(O)c1)[C@H]1CCCCN1	321
COC(=O)[C@H](c1cccc(Cl)c1)[C@H]1CCCCN1	5.1
COC(=O)[C@H](c1ccc(F)cc1)[C@H]1CCCCN1	35
COC(=O)[C@H](c1ccccc1F)[C@H]1CCCCN1	1420
COC(=O)[C@H](c1cccc(F)c1)[C@H]1CCCCN1	40.5
COC(=O)[C@H](c1cccc(N)c1)[C@H]1CCCCN1	265
COC(=O)[C@H](c1ccc(N)cc1)[C@H]1CCCCN1	34.5
COC(=O)[C@H](c1cccc(Cl)c1)[C@@]1(C)CCCCN1C	160
COC(=O)[C@H](c1ccc(I)cc1)[C@H]1CCCCN1	14
COC(=O)[C@H](c1cccc(Br)c1)[C@H]1CCCCN1	4.18
COC(=O)[C@H](c1ccc(OCO)c(CO)c1)[C@H]1CCCCN1C	620
COC(=O)[C@H](c1ccc([N+](=O)[O-])cc1)[C@H]1CCCCN1	494
COC(=O)[C@H](c1ccc(OC)c(OC)c1)[C@H]1CCCCN1	810
OC[C@H](c1ccccc1)[C@H]1CCCCN1Cc1ccccc1	23.7
COC[C@H](c1ccccc1)[C@H]1CCCCN1Cc1ccccc1	17.8
COC(=O)[C@H](c1ccccc1)[C@H]1CCCCN1Cc1ccccc1	52.9
COC(=O)[C@H](c1ccc(C(F)(F)F)cc1)[C@H]1CCCCN1	615

SMILES	IC50 [nM]
COC(=O)[C@H](c1ccc(Br)cc1)[C@H]1CCCCN1	6.9
OC[C@H](c1ccccc1)[C@H]1CCCCN1 (racemic)	448
COC[C@H](c1ccccc1)[C@H]1CCCCN1 (racemic)	97.1
OC[C@H](c1ccc(Cl)c(Cl)c1)[C@H]1CCCCN1 (racemic)	4.2
CCN1CCCC[C@@H]1[C@H](CO)c1ccccc1 (racemic)	2340
OC[C@H](c1cccc(F)c1)[C@H]1CCCCN1 (racemic)	281
COC[C@H](c1ccc(Cl)c(Cl)c1)[C@H]1CCCCN1 (racemic)	1.7
NC(=O)[C@H](c1ccc(Cl)c(Cl)c1)[C@H]1CCCCN1 (racemic)	16.4
CC(=O)OC[C@H](c1ccccc1)[C@H]1CCCCN1 (racemic)	690
NC(=O)[C@H](c1ccccc1)[C@H]1CCCCN1 (racemic)	1730
CCc1ccc([C@@H](C(=O)OC)[C@H]2CCCCN2)cc1 (racemic)	737
COC(=O)[C@H](c1cc(Cl)cc(Cl)c1)[C@H]1CCCCN1 (racemic)	65.6
COC(=O)[C@H](c1cc(C)cc(C)c1)[C@H]1CCCCN1 (racemic)	4690
COC(=O)[C@H](c1ccccc1)[C@H]1CCCCN1Cc1ccc([N+](=O)[O-])cc1 (racemic)	113
COC(=O)[C@H](c1ccccc1)[C@H]1CCCCN1Cc1ccc(Cl)cc1 (racemic)	31.2
C=CCN1CCCC[C@@H]1[C@H](C(=O)OC)c1ccccc1 (racemic)	597
COC(=O)[C@H](c1ccccc1)[C@H]1CCCCN1Cc1ccccc1Cl (racemic)	243
COC(=O)[C@H](c1ccccc1)[C@H]1CCCCN1CCCCCCc1ccccc1 (racemic)	656
COC(=O)[C@H](c1ccccc1)[C@H]1CCCCN1CCCCCc1ccccc1 (racemic)	1570
COC(=O)[C@H](c1ccccc1)[C@H]1CCCCN1CCCCc1ccccc1 (racemic)	205
COC(=O)[C@H](c1ccccc1)[C@H]1CCCCN1CCc1ccccc1 (racemic)	678
COC(=O)[C@H](c1ccccc1)[C@H]1CCCCN1Cc1cccc(Cl)c1 (racemic)	106
COC(=O)[C@H](c1ccccc1)[C@H]1CCCCN1CCCc1ccccc1 (racemic)	267

SMILES	IC50 [nM]
OC[C@H](c1ccccc1)[C@H]1CCCCN1CCc1ccccc1 (racemic)	1430
OC[C@H](c1ccccc1)[C@H]1CCCCN1CCCCc1ccccc1 (racemic)	623
C#CCN1CCCC[C@@H]1[C@H](C(=O)OC)c1ccccc1 (racemic)	821
OC[C@H](c1ccccc1)[C@H]1CCCCN1CCCc1ccccc1 (racemic)	194
COC(=O)[C@H](c1ccccc1)[C@H]1CCCCN1Cc1ccc(N=C=S)cc1 (racemic)	422
COC(=O)[C@H](c1cccc(Cl)c1)[C@H]1CCCCN1Cc1ccccc1 (racemic)	41.2
CN(C)C(=O)[C@H](c1ccccc1)[C@H]1CCCCN1Cc1ccccc1 (racemic)	1730
NC(=O)[C@H](c1ccccc1)[C@H]1CCCCN1Cc1ccccc1 (racemic)	384
COC(=O)[C@H](c1ccc(Cl)c(Cl)c1)[C@H]1CCCCN1Cc1ccccc1 (racemic)	76.3
OC[C@H](c1ccc(Cl)c(Cl)c1)[C@H]1CCCCN1Cc1ccccc1 (racemic)	2.74
COC[C@H](c1ccc(Cl)c(Cl)c1)[C@H]1CCCCN1Cc1ccccc1 (racemic)	4.2
O=C(OCc1ccccc1)[C@H](c1ccccc1)[C@H]1CCCCN1 (racemic)	1020
OC[C@H](c1ccccc1)[C@H]1CCCCN1Cc1cccc(Cl)c1 (racemic)	25.8
COC(=O)[C@H](c1ccccc1)[C@H]1CCCCN1Cc1ccoc1 (racemic)	459
COC(=O)[C@H](c1ccccc1)[C@H]1CCCCN1Cc1cccs1 (racemic)	224
COC(=O)[C@H](c1ccccc1)[C@H]1CCCCN1Cc1ccsc1 (racemic)	143
COC(=O)[C@H](c1ccccc1)[C@H]1CCCCN1Cc1ccco1 (racemic)	536
COC(=O)[C@H](c1ccccc1)[C@H]1CCCCN1Cc1ccncc1 (racemic)	128
COC(=O)[C@H](c1ccccc1)[C@H]1CCCCN1Cc1cccnc1 (racemic)	173
COC(=O)[C@H](c1ccccc1)[C@H]1CCCCN1Cc1ccccn1 (racemic)	369
COC(=O)[C@H](c1ccccc1)[C@H]1CCCCN1Cc1ccc(Cl)s1 (racemic)	392
COC(=O)[C@H](c1ccccc1)[C@H]1CCCCN1Cc1ccc(OC)cc1 (racemic)	79.1

Same assay, conditions: read-out: pIC50 (converted)

SMILES	IC50 [nM]
COC(=O)[C@H](c1ccc(O)cc1)[C@H]1CCCCN1C	1200
COC(=O)[C@H](c1ccc(C)cc1)[C@H]1CCCCN1C	141
OC[C@H](c1ccc(Cl)c(Cl)c1)[C@H]1CCCCN1Cc1ccccc1 (racemic)	2.69
